Activity calls are given as the source filed them. No cut-off for these calls is given here.
Each compound was assayed on HCT-116 (assay: Induction of apoptosis in human HCT116 cells assessed as increase in caspase-3 activity at 700 uM after 24 hrs by DEVD-pNA substrate-based colorimetric assay relative to control).
Assay type: functional, cell-based
Outline: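 HCT116 cells were incubated with each compound for 24 or 48 h. Caspase-3 enzyme activity was measured relative to untreated control cells. Values are means of two independent experiments, with P < 0.05 taken as significant.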

Row | Structure (SMILES) | Activity
1 | O=C(OC(C(=O)c1ccccc1)c1ccccc1)c1ccc([N+](=O)[O-])cc1 (stereo unspecified) | Active
2 | O=C(OC(C(=O)c1ccccc1)c1ccccc1)c1ccccc1F (stereo unspecified) | Active
3 | O=C(OC(C(=O)c1ccccc1)c1ccccc1)c1ccc(F)cc1 (stereo unspecified) | Active
4 | O=C(OC(C(=O)c1ccccc1)c1ccccc1)c1cccc(F)c1 (stereo unspecified) | Active
5 | O=C(OC(C(=O)c1ccccc1)c1ccccc1)c1ccc(Cl)cc1 (stereo unspecified) | Active
6 | COc1ccc(C(=O)C(O)c2ccc(OC)cc2)cc1 (stereo unspecified) | Active

Source: ChEMBL document CHEMBL3600315, “Molecular modeling based approach, synthesis, and cytotoxic activity of novel benzoin derivatives targeting phosphoinostide 3-kinase (PI3Kα)” (Bioorg Med Chem Lett, 2015)
